# Hits are enriched below; roughly 2.9% of the tested compounds scored in any of these assays.
# Ecoli rRNA inh: inhibits bacterial ribosomal RNA function over humanized ribosomes; GFP signal change (wild-type ribosome), % (no concentration beside the values); 1.6% of 350,000 active; E. coli WT GFP vs humanized-ribosome RFP mutants, fluorescence, 24 h; hits give low values; DMSO median 0, no signal -100;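 active means significant combined selectivity score with lowered wild-type GFP, culture density cut under 30%, mutant RFP and density less affected; inactive means any of these conditions unmet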
# FGF22 binding: binders of recombinant human FGF22 by thermal shift. Q9HCT0. AID 651658. 1.5% of 340,000 active. activity (Tm shift, normalised), % at 9.99 µM. SYPRO orange fluorescence; percent of sucrose octasulfate shift, DMSO zero;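 active means mean Tm shift, scaled 0 neutral to 100 positive control, at about 1.3% or above, every replicate too, limit read from the data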
# Target sequence (Q9HCT0 whole entry, looked up): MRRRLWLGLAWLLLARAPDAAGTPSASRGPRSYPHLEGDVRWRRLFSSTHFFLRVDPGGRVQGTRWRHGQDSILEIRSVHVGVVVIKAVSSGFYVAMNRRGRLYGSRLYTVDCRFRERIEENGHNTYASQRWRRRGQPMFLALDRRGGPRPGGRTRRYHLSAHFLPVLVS
# Vif imaging: blocks HIV Vif function; HEK293T cells, Vif self-association by quenched fluorescence, imaging, 24 h; inhibition, % at 7.49 µM; 0.35% of 340,000 active; AID 602346; in the data active means inhibition above about 50%, passing the limit was not always enough
# Cneo AK release: causes C. neoformans cell lysis. adenylate kinase release luminescence, 4 h; normalised: neutral wells 0, clomiphene wells 100. lysis activity, % at 15 µM. 0.2% of 360,000 active. AID 651654;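 active means mean lysis activity across replicates of at least 80%, whatever share of replicates individually reach that level; inactive means mean lysis activity below 80%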
#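 Assay system: C. neoformans cells. Amount: yeast cell density of 5 × 10^6 cells/mL. Technique: AK luminescence. Buffer or medium: YPD. Times: static 4 h at 37 °C with compound, 1 h detection. Dosing: single-point compound dose. Read-out: lysis from increased AK signal.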
# PglD inh: PglD (C. jejuni) enzyme inhibition; 0.098% of 360,000 active; purified PglD enzyme, DTNB colorimetric CoA detection; inhibition, % at 12.5 µM; in the data active means inhibition above about 16%, passing the limit was not always enough
# PGC1a acetyl inh: lowers PGC1a acetylation signal in U2OS cells | AlphaScreen anti-acetyl-lysine; with virally co-expressed GCN5 acetyltransferase | inhibition, % at 15.6 µM | 0.17% of 350,000 active;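 active means every replicate shows inhibition of at least 40%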;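 further: 0% = neutral control wells and 100% = positive control wells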
# An asterisk follows results filed as active; u = inconclusive; x = no result shown.
SMILES,Ecoli rRNA inh,FGF22 binding,Vif imaging,Cneo AK release,PglD inh,PGC1a acetyl inh
COc1ccc(NC(=O)Nc2ccc3c(c2)C(=O)N([C@H](C)CO)C[C@H](C)[C@@H](CN(C)C(=O)CCC(F)(F)F)OCCCC[C@@H](C)O3)cc1,2,0,x,0,1,-4
Cc1oc(-c2ccc(-c3ccccc3)cc2)nc1CN(C)C1CCOC1 (stereo not given),-23*,0,-5,-9,3,-7
CC(C)CCNC(=O)c1cccc(S(=O)(=O)N2CCc3ccccc32)c1,x,x,-3,0,-1,-4
Cc1ccc(CNC(=O)C2CSC3(C)CCC(=O)N23)cc1 (stereo not given),11,43*,11,-1,-1,7
COc1ccc(CCNC(=O)CN(c2cc([N+](=O)[O-])ccc2OC)S(C)(=O)=O)cc1OC,9,43*,-3,x,x,-4
CO[C@@H]1CN(C)C(=O)c2cc(NS(=O)(=O)c3c(C)noc3C)ccc2OC[C@H](C)NC[C@@H]1C,2,0,x,0,-5,5
CC(C)N(C(=S)NC1CC2CCC1C2)c1ccccc1 (stereo not given),9,44*,9,0,-7,x
COc1ccc(OCC(=O)NNC(=O)c2c(-c3ccccc3Cl)noc2C)cc1,14,0,-3,x,x,62*
CC(=O)Nc1ccc(N2CCOCC2)c(Cl)c1,-1,0,1,-2,-7,x
CCSc1nc2cc(OC)c(OC)cc2c(=O)n1CCc1ccccc1,x,x,-5,-1,-7,-1
COC(=O)c1cc(NC(C)=O)ccc1N1CCOCC1,4,43*,-4,x,x,x
CC(=O)Nc1ccc(Nc2cc(C(C)C)nc3c(-c4ccccc4)c(C)nn23)cc1,2,0,-14,x,x,x
COc1ccc(CNC(=S)Nc2cccc(OC)c2)cc1,2,0,-3,3,6,12
C[C@@H]1CN([C@@H](C)CO)C(=O)c2cc(NC(=O)NC3CCCCC3)ccc2O[C@@H](C)CCCCO[C@H]1CN(C)CC1CCCCC1,1,0,x,-2,-3,-2
Cc1noc(C)c1NC(=O)N(C)C[C@@H]1Oc2ccc(NS(=O)(=O)c3cn(C)cn3)cc2CC(=O)N([C@H](C)CO)C[C@H]1C,2,0,x,103*,3,9
CCc1nc2ccc(F)cc2c(C(=O)NC2CCCCC2C)c1C (stereo not given),-4,x,54*,2,-4,x
O=S(=O)(Nc1ccc(-c2nc3cccnc3s2)cc1)c1cc(F)ccc1F,-20*,0,-4,x,x,0
Cc1ccc(S(=O)(=O)N[C@@H]2C=C[C@H](CC(=O)NCCCN(C)C)O[C@@H]2CO)cc1,2,0,x,2,1,6
CCC(=O)N(C)CCc1cc2c(c(OC)c1/C=N/NS(=O)(=O)c1ccc(C)cc1)OCO2,-25*,0,-1,0,2,5
CC(C)(C)c1ccc(C(CC(=O)O)NC(=O)c2ccccc2F)cc1 (stereo not given),10,43*,1,x,x,13
COCc1ccc(CN2CCC(CO)(CC3CCCCO3)CC2)o1 (stereo not given),9,1,-6,x,x,-9
CCCNC(=O)N1C[C@@H]2N[C@H](C1)C2c1ccc(-c2cccc(OC)c2)cc1 (stereo not given in full),-1,x,x,x,x,-6
CO[C@H]1CN(C)C(=O)c2cc(NC(=O)Nc3ccc(Cl)cc3)ccc2OC[C@@H](C)N(C(=O)Nc2c(C)noc2C)C[C@@H]1C,-2,x,x,-4,7,-5
CCc1cc(C(=O)OC)c(NC(=O)CCC(=O)O)s1,x,x,0,0,-6,1
CCC(=O)N1CCN(c2cc(C)ccc2C)CC1,x,x,50*,0,0,-4
SMILES,Ecoli rRNA inh,FGF22 binding,Vif imaging,Cneo AK release,PglD inh,PGC1a acetyl inh
N#C/C(=C(/O)COC(=O)c1cccnc1Cl)c1nc2ccccc2[nH]1,15,44*,1,x,x,4
CC(=O)C1=C(C)OC(N)=C(C#N)C1c1cccc2ccccc12 (stereo not given),-9,0,15,x,x,-1
COCC(=O)N1[C@H](C#N)[C@H](c2ccccc2-c2cccc(OC)c2)[C@H]1CO,6,0,x,x,x,8
O=c1cc(O)c(-c2ccc(Cl)cc2)c(Cl)[nH]1,-10,0,7,x,x,2
CCOC(=O)C1=C(C)NC(=S)NC1c1ccsc1 (stereo not given),x,43*,2,x,x,x
c1ccc(CN2CCN(C3CCCSc4ccccc43)CC2)cc1 (stereo not given),-30*,0,8,5,7,-11
COc1ccc(C(=O)C2CCCN(C(=O)c3c4c(nn3C)CCCC4)C2)cc1F (stereo not given),-1,x,-2,x,x,x
C[C@H]1CN([C@@H](C)CO)C(=O)c2cc(NC(=O)Cc3cn(C)c4ccccc34)ccc2O[C@@H]1CN(C)CC1CC1,1,0,x,x,x,-7
Cc1ccccc1NC(=O)/C(C#N)=C\c1cc(C)n(-c2ccc(C(=O)O)cc2)c1C,-23*,0,-6,x,x,u
N#C/C(=C(/O)CCl)c1nc2ccccc2[nH]1,-16*,0,6,x,x,-28
Cc1cnc(C(=O)Nc2ccc(C)c(S(=O)(=O)N3CCCCC3)c2)cn1,10,0,-3,0,0,3
COc1cccc(CNc2ccc3c(c2)CCC3)c1,x,x,60*,-5,6,-7
Cc1cc(S(=O)(=O)N(Cc2ccc3c(c2)OCO3)CC2CCCO2)ccc1-n1cnnn1 (stereo not given),x,x,10,1,-9,-2
CSc1nc2ccccc2n1Cc1cccc([N+](=O)[O-])c1,-2,44*,-1,0,x,-14
C=CCn1c(SCc2ccc(Cl)cc2)nc2cc(C(=O)N3CCC(C(N)=O)CC3)ccc2c1=O,7,21*,0,1,4,-12
Cc1ccc(CSc2nnc(C)c(=O)[nH]2)cc1,-6,43*,-4,x,x,x
CNC(=O)NC(=O)C(C)OC(=O)c1ccc(Cl)c(S(=O)(=O)Nc2ccc(F)cc2)c1 (stereo not given),-26*,0,-2,-3,-3,-11
COc1ccc(CC(=O)OC(C)C(=O)c2ccc(C)cc2)cc1 (stereo not given),-30*,0,-1,0,-1,x
O=C(CC1CC1)N1CC(=O)N2[C@H](CO)[C@@H](c3ccc(C#Cc4ccccc4)cc3)[C@@H]2C1,-59,x,x,x,x,-4
O=S(=O)(c1ccccc1)N1CCN=C1SCc1cccc(Cl)c1,-23*,0,0,x,x,x

# Screening results (PubChem BioAssay)
